Experimental data published in ChEMBL document CHEMBL1156597, “Structure-activity relationship of kahalalide F synthetic analogues” (J Med Chem, 2008).

Columns and labels:
[1] = test system: DU-145; experiment: Cytotoxicity against human DU145 cells after 48 hrs by SRB assay; format: functional, cell-based; settings: Homo sapiens, DU-145, 48 h; for CC50: read-out: LC50 (the source's name)
Procedure, shortened: (§1)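 Cells grown in RPMI 1640 with 10% FBS and penicillin/streptomycin at 37 °C and 5% CO₂, trypsinized, then seeded at 5 × 10³/well. After 18 h drug-free attachment, samples in DMSO/EtOH/PBS (0.5:0.5:99) were added for 48 h continuous exposure. Cells were fixed with cold TCA (1 h, 4 °C) and stained with SRB (10 min). Tris-solubilized stain read at 490 nm. Triplicate wells, mean ± SD; GI₅₀ derived.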

[2] = test system: SK-MEL-28; experiment: Cytotoxicity against human SK-MEL-28 cells after 48 hrs by SRB assay; format: functional, cell-based; settings: Homo sapiens, SK-MEL-28, 48 h; for CC50: read-out: LC50 (the source's name); procedure, shortened: as §1
[3] = test system: LoVo; experiment: Cytotoxicity against human doxorubicin resistant LoVo cells after 48 hrs by SRB assay; format: functional; settings: for CC50: read-out: LC50 (the source's name); procedure, shortened: as §1
[4] = test system: A549; experiment: Cytotoxicity against human A549 cells after 48 hrs by SRB assay; format: functional, cell-based; settings: Homo sapiens, A549, 48 h; procedure, shortened: as §1
[5] = Cytotoxicity against human IGROV-ET cells after 48 hrs by SRB assay; format: functional; settings: for CC50: read-out: LC50 (the source's name); procedure, shortened: as §1
[6] = test system: PANC-1; experiment: Cytotoxicity against human PANC1 cells after 48 hrs by SRB assay; format: functional; settings: PANC-1, 48 h; for CC50: read-out: LC50 (the source's name); procedure, shortened: as §1
[7] = test system: HT-29; experiment: Cytotoxicity against human HT29 cells after 48 hrs by SRB assay; format: functional, cell-based; settings: Homo sapiens, HT-29, 48 h; for CC50: read-out: LC50 (the source's name); procedure, shortened: as §1
[8] = Cytotoxicity against human IGROV cells after 48 hrs by SRB assay; format: functional; settings: for CC50: read-out: LC50 (the source's name); procedure, shortened: as §1
[9] = test system: LNCaP; experiment: Cytotoxicity against human LNcaP cells after 48 hrs by SRB assay; format: functional; settings: for CC50: read-out: LC50 (the source's name); procedure, shortened: as §1
[10] = test system: LoVo; experiment: Cytotoxicity against human LoVo cells after 48 hrs by SRB assay; format: functional; settings: for CC50: read-out: LC50 (the source's name)
[11] = test system: K562; experiment: Cytotoxicity against human K562 cells after 48 hrs by SRB assay; format: functional; settings: K562, 48 h; for CC50: read-out: LC50 (the source's name); procedure, shortened: as §1
[12] = test system: SK-BR-3; experiment: Cytotoxicity against human SKBR3 cells after 48 hrs by SRB assay; format: functional; settings: SK-BR-3, 48 h; for GI50: read-out: GI50; for CC50: read-out: LC50 (the source's name); procedure, shortened: as §1
[13] = Cytotoxicity against human HeLa-APL cells after 48 hrs by SRB assay; format: functional; procedure, shortened: as §1
[14] = test system: HeLa; experiment: Cytotoxicity against human HeLa cells after 48 hrs by SRB assay; format: functional; settings: read-out: LC50 (the source's name); procedure, shortened: as §1

Structure (SMILES)	CC50 [1] [nM]	CC50 [2] [nM]	CC50 [3] [nM]	LC50 [4] [nM]	GI50 ([4]; read-out: GI50) [nM]	CC50 [5] [nM]	GI50 [6] [nM]	TGI [6] [nM]	CC50 [6] [nM]	GI50 [7] [nM]	TGI [7] [nM]	CC50 [7] [nM]	GI50 ([8]; read-out: GI50) [nM]	CC50 [8] [nM]	GI50 [9] [nM]	TGI [9] [nM]	CC50 [9] [nM]	GI50 [10] [nM]	TGI [10] [nM]	CC50 [10] [nM]	further results
C/C=C1\NC(=O)[C@H](Cc2ccccc2)NC(=O)[C@@H](C(C)C)NC(=O)[C@@H]([C@H](C)CC)NC(=O)[C@H](NC(=O)[C@H](NC(=O)[C@H](CCCN)NC(=O)[C@H]2CCCN2C(=O)[C@H](NC(=O)[C@@H](NC(=O)[C@@H](NC(=O)[C@H](NC(=O)CCCCC(C)(F)F)C(C)C)[C@@H](C)O)C(C)C)C(C)C)[C@H](C)CC)[C@H](C)OC(=O)[C@H](C(C)C)NC1=O	5480	1300	50700	1440	2030	571	2040	1850	1690	1960	2510	3190	1330	2460	1840	2870	3730	442	397	444	TGI [1]: 3920 nM; GI50 ([1]; read-out: GI50): 4520 nM; TGI [4]: 2320 nM; GI50 [5]: 751 nM; GI50 ([5]; read-out: GI50): 987 nM; TGI [8]: 1540 nM; GI50 [11]: 2960 nM; TGI [11]: 2460 nM; CC50 [11]: 2060 nM
C/C=C1\NC(=O)[C@H](Cc2ccccc2)NC(=O)[C@@H](C(C)C)NC(=O)[C@@H]([C@H](C)CC)NC(=O)[C@H](NC(=O)[C@H](NC(=O)[C@H](CCCN)NC(=O)[C@H]2CCCN2C(=O)[C@H](NC(=O)CCCC(C)C)C(C)C)[C@H](C)CC)[C@H](C)OC(=O)[C@H](C(C)C)NC1=O	22300	2500	5840	2870		6210	2920	2660	2450			7470		6040	9850	9970	8890			4320	GI50 [11]: 3480 nM; TGI [11]: 3510 nM; CC50 [11]: 3540 nM
C/C=C1\NC(=O)[C@H](Cc2ccccc2)NC(=O)[C@@H](C(C)C)NC(=O)[C@@H]([C@H](C)CC)NC(=O)[C@H](NC(=O)[C@H](NC(=O)[C@H](CCC(=O)O)NC(=O)[C@H]2CCCN2C(=O)[C@H](NC(=O)[C@@H](NC(=O)[C@@H](NC(=O)[C@H](NC(=O)CCCC(C)C)C(C)C)[C@@H](C)O)C(C)C)C(C)C)[C@H](C)CC)[C@H](C)OC(=O)[C@H](C(C)C)NC1=O	10200	1980	3590	22600	1090	3540	2500	2540	2600	2670	3260	4000	1950	3200	1880	3130	4360	785	692	1350	TGI [2]: 4980 nM; GI50 ([2]; read-out: GI50): 5890 nM; TGI [4]: 8950 nM; TGI [5]: 3530 nM; GI50 ([5]; read-out: GI50): 3540 nM; TGI [8]: 2530 nM; GI50 [11]: 3320 nM; TGI [11]: 4200 nM; CC50 [11]: 2900 nM
C/C=C1\NC(=O)[C@H](Cc2ccc(F)cc2)NC(=O)[C@@H](C(C)C)NC(=O)[C@@H]([C@H](C)CC)NC(=O)[C@H](NC(=O)[C@H](NC(=O)[C@H](CCCN)NC(=O)[C@H]2CCCN2C(=O)[C@H](NC(=O)[C@@H](NC(=O)[C@@H](NC(=O)[C@H](NC(=O)CC[C@@H](C)CC)C(C)C)[C@@H](C)O)C(C)C)C(C)C)[C@H](C)CC)[C@H](C)OC(=O)[C@H](C(C)C)NC1=O	893	953	512	1040	1010	649	1460	1530	1580	452	462	479	812	381	514	620	747	393	361	330	TGI [12]: 448 nM; GI50 [12]: 519 nM; CC50 [12]: 389 nM; GI50 [1]: 893 nM; GI50 ([1]; read-out: GI50): 891 nM; GI50 [2]: 819 nM; GI50 ([2]; read-out: GI50): 699 nM; GI50 [3]: 413 nM; TGI [3]: 460 nM; TGI [4]: 1030 nM; GI50 [5]: 791 nM; GI50 ([5]; read-out: GI50): 971 nM; GI50 [13]: 737 nM; LC50 (concentration giving 50% net cell kill) [13]: 837 nM; TGI [13]: 786 nM; CC50 [14]: 2820 nM; GI50 [8]: 558 nM
C/C=C1\NC(=O)[C@H](Cc2c(F)c(F)c(F)c(F)c2F)NC(=O)[C@@H](C(C)C)NC(=O)[C@@H]([C@H](C)CC)NC(=O)[C@H](NC(=O)[C@H](NC(=O)[C@H](CCCN)NC(=O)[C@H]2CCCN2C(=O)[C@H](NC(=O)[C@@H](NC(=O)[C@@H](NC(=O)[C@H](NC(=O)CC[C@@H](C)CC)C(C)C)[C@@H](C)O)C(C)C)C(C)C)[C@H](C)CC)[C@H](C)OC(=O)[C@H](C(C)C)NC1=O	1000	1120	374	1270	1850	1150	2110	3420	2810	1090	1740	256	2070	1100	504	681	778	469	426	386	TGI [12]: 492 nM; GI50 [12]: 556 nM; CC50 [12]: 435 nM; TGI [1]: 1170 nM; GI50 ([1]; read-out: GI50): 1370 nM; TGI [2]: 1200 nM; GI50 ([2]; read-out: GI50): 1280 nM; GI50 [3]: 496 nM; TGI [3]: 432 nM; TGI [4]: 1530 nM; GI50 [13]: 1450 nM; LC50 (concentration giving 50% net cell kill) [13]: 983 nM; TGI [13]: 1200 nM; CC50 [14]: 1300 nM; TGI [8]: 1740 nM
C/C=C1\NC(=O)[C@H](Cc2ccc(I)cc2)NC(=O)[C@@H](C(C)C)NC(=O)[C@@H]([C@H](C)CC)NC(=O)[C@H](NC(=O)[C@H](NC(=O)[C@H](CCCN)NC(=O)[C@H]2CCCN2C(=O)[C@H](NC(=O)[C@@H](NC(=O)[C@@H](NC(=O)[C@H](NC(=O)CC[C@@H](C)CC)C(C)C)[C@@H](C)O)C(C)C)C(C)C)[C@H](C)CC)[C@H](C)OC(=O)[C@H](C(C)C)NC1=O	117	354	225	181	226	776	1200	1300	1410	396	407	423	670	179	345	512	686	365	361	358	TGI [12]: 315 nM; GI50 [12]: 305 nM; CC50 [12]: 327 nM; GI50 [1]: 131 nM; GI50 ([1]; read-out: GI50): 148 nM; GI50 [2]: 202 nM; GI50 ([2]; read-out: GI50): 160 nM; GI50 [3]: 134 nM; TGI [3]: 183 nM; GI50 [4]: 203 nM; GI50 [5]: 955 nM; GI50 ([5]; read-out: GI50): 1190 nM; GI50 [13]: 313 nM; LC50 (concentration giving 50% net cell kill) [13]: 605 nM; TGI [13]: 416 nM; CC50 [14]: 156 nM; GI50 [8]: 394 nM
C/C=C1\NC(=O)[C@H](Cc2ccccc2)NC(=O)[C@@H](C(C)C)NC(=O)[C@@H]([C@H](C)CC)NC(=O)[C@H](NC(=O)[C@H](NC(=O)[C@H](CCCN)NC(=O)[C@H]2CCCN2C(=O)[C@H](NC(=O)[C@@H](NC(=O)[C@@H](NC(=O)[C@H](NC(=O)Cc2ccc(C(F)(F)F)cc2)C(C)C)[C@@H](C)O)C(C)C)C(C)C)[C@H](C)CC)[C@H](C)OC(=O)[C@H](C(C)C)NC1=O	6240	1200	1240	1100	1840	524	2170	2250	2340	1680	2300	2920	1000	1890	1630	3130	4400	458	492	819	TGI [1]: 5500 nM; GI50 ([1]; read-out: GI50): 5280 nM; TGI [2]: 15900 nM; GI50 ([2]; read-out: GI50): 2800 nM; TGI [4]: 2150 nM; GI50 [5]: 675 nM; GI50 ([5]; read-out: GI50): 866 nM; GI50 [8]: 892 nM; GI50 [11]: 2230 nM; TGI [11]: 2520 nM; CC50 [11]: 2790 nM
